ChEMBL document CHEMBL5096187, “Efficient Synthesis and Bioevaluation of Novel Dual Tubulin/Histone Deacetylase 3 Inhibitors as Potential Anticancer Agents” (J Med Chem, 2021)
Activity calls are given as the source filed them. No cut-off for these calls is given here.

Columns and labels:
[1] = test system: HCT-116; test: Antiproliferative activity against human HCT-116 cells assessed as inhibition of cell viability measured for 48 hrs by microplate reader based MTT assay; type: functional; conditions: HCT-116, 48 h
Procedure, shortened: (§1)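 Cells grown in RPMI-1640 with 10% FBS and seeded at 5000 cells/well. After overnight attachment, compound was added in medium with 0.1% DMSO for 48 h at 37 °C. Read-out was MTT for HCT-116, B16-F10 and A549, and CCK-8 for Jurkat (0.5 mg/mL, 4 h), with absorbance at 570 nm. IC50 from nonlinear regression; at least three independent experiments.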

[2] = test system: B16-F10; test: Antiproliferative activity against mouse B16-F10 cells assessed as inhibition of cell viability measured for 48 hrs by microplate reader based MTT assay; type: functional; conditions: B16-F10, 48 h; procedure, shortened: as §1
[3] = test system: A549; test: Antiproliferative activity against human A549 cells assessed as inhibition of cell viability measured for 48 hrs by microplate reader based CCK-8 assay; type: functional; conditions: A549, 48 h
[4] = Antiproliferative activity against human YCC-11 cells assessed as inhibition of cell viability; type: functional, cell-based
[5] = target: T1, Histone deacetylase 8 (Homo sapiens, UniProt Q9BY41); test: Inhibition of full length C-terminal his-tagged human recombinant HDAC8 ([…]) expressed in baculovirus in Sf9 insect cells using Ac-Leu-Gly-Lys (Tfa)-AMC as substrate pretreated for 5 mins followed by substrate addition and measured after 30 mins
T1 sequence (Q9BY41 whole entry): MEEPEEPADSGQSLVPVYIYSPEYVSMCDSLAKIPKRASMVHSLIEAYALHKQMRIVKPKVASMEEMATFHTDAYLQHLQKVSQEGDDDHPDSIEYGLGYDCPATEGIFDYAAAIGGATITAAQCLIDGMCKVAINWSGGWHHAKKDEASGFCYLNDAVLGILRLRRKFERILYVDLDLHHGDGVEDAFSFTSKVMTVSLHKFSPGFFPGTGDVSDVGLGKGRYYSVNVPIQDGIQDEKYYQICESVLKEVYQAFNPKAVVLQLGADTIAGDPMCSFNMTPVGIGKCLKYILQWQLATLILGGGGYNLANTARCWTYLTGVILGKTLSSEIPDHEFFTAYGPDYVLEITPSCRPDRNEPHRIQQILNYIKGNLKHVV

[6] = target: Tubulin (Sus scrofa, UniProt P02554+P02550); test: Inhibition of pig brain tubulin polymerization by spectrometric method
Procedure, shortened: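 Phosphocellulose-purified pig brain tubulin mixed with graded compound concentrations in PEM buffer (100 mM PIPES, 1 mM MgCl2, 1 mM EGTA) plus 1 mM GTP and 5% glycerol. Absorbance at 340 nm and 37 °C; plateau absorbance used to calculate IC50.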

[7] = target: T2, Tubulin (Sus scrofa) (UniProt P02554+P02550); test: Inhibition of pig brain tubulin polymerization measured after 20 mins by spectrometric method; conditions: dose 0.8-25 µM, DDE = dose-dependent effect
Procedure, shortened: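 Tubulin purified from pig brain microtubule protein (three assembly/disassembly cycles, then phosphocellulose chromatography). Tubulin mixed with compound in PEM buffer (100 mM PIPES, 1 mM MgCl₂, 1 mM EGTA) plus 1 mM GTP and 5% glycerol. Polymerization followed at 340 nm, 37 °C. Inhibition versus vehicle at 20 min; plateau absorbance used.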

[8] = target: T2, Tubulin (Sus scrofa); test: Inhibition of pig brain tubulin polymerization in mouse B16-F10 cells assessed as disruption of microtubule network at 100 nM measured for 6 hrs by immunofluorescence assay; type: cell-based
Procedure, shortened: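 B16-F10 cells on glass coverslips exposed 6 h to test agent or 0.1% DMSO vehicle, fixed in 4% paraformaldehyde, permeabilized with 0.2% Triton X-100 in PBS, blocked 30 min with goat serum, then anti-β-tubulin monoclonal 1 h at 37 °C, fluorescent secondary and DAPI nuclear stain. Microtubule network judged by fluorescence or confocal microscopy.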

[9] = test system: B16-F10; test: Inhibition of cell migration in mouse B16-F10 cells assessed as reduction in wound area ratio measured at 25 nM incubated for 24 hrs by wound healing assay; type: functional; set-up: scale not given: the % may be the effect or the level left
Procedure, shortened: (§2)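 Confluent B16-F10 monolayers, seeded overnight, were scratched with a pipette tip and washed to remove debris. Cells were then treated, and phase-contrast images were taken at 0 and 24 h. Migration distance or wound area measured manually against DMSO control; n = 3.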

[10] = test system: B16-F10; test: Inhibition of cell migration in mouse B16-F10 cells assessed as reduction in wound area ratio measured at 50 nM incubated for 24 hrs by wound healing assay; type: functional; set-up: scale not given: the % may be the effect or the level left; procedure, shortened: as §2
[11] = test system: B16-F10; test: Inhibition of colony formation in mouse B16-F10 cells assessed as reduction in number of colonies at 100 nM incubated for 24 hrs; type: functional, cell-based
Procedure, shortened: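 1000 B16-F10 cells seeded and cultured 24 h at 37 °C, then exposed to compound for 24 h. Medium was then replaced and cells grown 10–14 days. Colonies fixed with 4% paraformaldehyde for 30 min, stained with 0.1% crystal violet for 15 min, and counted; n = 3 versus DMSO.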

[12] = test system: B16-F10; test: Induction of cell cycle arrest in mouse B16-F10 cells assessed as accumulation of cells in G2/M phase at 50 nM measured after 48 hrs by PI/RNaseA staining based flow cytometry analysis (Rvb= 5.76%); type: functional
[13] = test system: B16-F10; test: Induction of apoptosis in mouse B16-F10 cells assessed as necrotic cells at 100 nM incubated for 48 hrs by Annexin V-FITC/PI analysis (reference value: 0.012 %); type: functional
[14] = test system: B16-F10; test: Induction of apoptosis in mouse B16-F10 cells assessed as late apoptotic cells at 25 nM incubated for 48 hrs by Annexin V-FITC/PI analysis (reference value: 0.00 %); type: functional
[15] = test system: B16-F10; test: Induction of apoptosis in mouse B16-F10 cells assessed as viable cells at 50 nM incubated for 48 hrs by Annexin V-FITC/PI analysis (reference value: 98.3 %); type: functional; conditions: read-out: Activity
[16] = test system: B16-F10; test: Induction of apoptosis in mouse B16-F10 cells assessed as early apoptotic cells at 50 nM incubated for 48 hrs by Annexin V-FITC/PI analysis (reference value: 1.68 %); type: functional
[17] = test system: B16-F10; test: Induction of apoptosis in mouse B16-F10 cells assessed as necrotic cells at 50 nM incubated for 48 hrs by Annexin V-FITC/PI analysis (reference value: 0.012 %); type: functional
[18] = Hepatotoxicity in C57BL/6 mouse assessed as effect on ALT level in serum; type: toxicity
[19] = Hepatotoxicity in C57BL/6 mouse assessed as effect on total bilirubin level in serum; type: toxicity
[20] = Nephrotoxicity in C57BL/6 mouse assessed as effect on globulin GLO level in serum; type: toxicity; conditions: in vivo
[21] = In vivo inhibition of HDAC in tumor of mouse B16-F10 cells xenografted in C57BL/6 mouse assessed as increase in acetylated histone-H3 expression by […] immunohistochemistry method; type: functional; set-up: scale not given: the % may be the effect or the level left
Procedure, shortened: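 Tumors from the 14-day i.p. B16-F10 study were formalin-fixed and paraffin-embedded. Sections were deparaffinized, treated with 3% H2O2, and antigen-retrieved at pH 9 and 80 °C overnight. Blocked with milk, incubated with anti-Ac-H3 at 4 °C overnight, then IgG secondary and hematoxylin counterstain. Ac-H3-positive ratio quantified from images.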

[22] = Toxicity in C57BL/6 mouse allografted with mouse B16-F10 cells assessed as body weight loss at 10 mg/kg, ip administered for 14 days; conditions: in vivo, 336 h

T2 sequence (P02550 whole entry, looked up): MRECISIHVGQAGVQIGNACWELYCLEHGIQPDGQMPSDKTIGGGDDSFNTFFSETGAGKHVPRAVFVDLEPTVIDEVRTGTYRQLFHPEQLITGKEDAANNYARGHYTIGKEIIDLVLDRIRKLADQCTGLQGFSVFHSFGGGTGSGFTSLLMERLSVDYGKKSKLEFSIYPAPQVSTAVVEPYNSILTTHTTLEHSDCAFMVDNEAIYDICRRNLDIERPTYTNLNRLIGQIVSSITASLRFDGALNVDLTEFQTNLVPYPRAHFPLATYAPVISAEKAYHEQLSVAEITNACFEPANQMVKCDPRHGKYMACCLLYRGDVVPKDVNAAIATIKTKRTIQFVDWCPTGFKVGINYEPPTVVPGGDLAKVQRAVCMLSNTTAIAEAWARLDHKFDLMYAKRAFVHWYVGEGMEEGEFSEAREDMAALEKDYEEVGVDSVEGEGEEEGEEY
T2 sequence (P02554 whole entry, looked up): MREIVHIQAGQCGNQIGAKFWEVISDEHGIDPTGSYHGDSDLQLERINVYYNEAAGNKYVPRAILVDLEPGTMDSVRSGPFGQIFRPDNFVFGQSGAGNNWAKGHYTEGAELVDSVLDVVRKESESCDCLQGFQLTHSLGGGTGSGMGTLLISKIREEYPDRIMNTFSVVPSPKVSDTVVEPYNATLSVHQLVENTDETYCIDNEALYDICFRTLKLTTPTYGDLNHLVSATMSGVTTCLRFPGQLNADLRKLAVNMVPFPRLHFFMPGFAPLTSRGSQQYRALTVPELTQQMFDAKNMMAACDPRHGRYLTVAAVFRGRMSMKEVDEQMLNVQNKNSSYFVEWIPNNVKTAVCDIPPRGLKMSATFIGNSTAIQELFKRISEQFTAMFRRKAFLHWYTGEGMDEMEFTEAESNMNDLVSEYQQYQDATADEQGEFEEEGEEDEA

COc1cc(C(=O)c2csc(-c3ccc(NC(=O)CCCC(=O)Nc4ccccc4N)cc3)n2)cc(OC)c1OC
IC50 [1]: 0.05 µM | IC50 [2]: 0.07 µM | IC50 [3]: 0.14 µM | IC50 [4]: 0.3 µM | IC50 [5]: 11.6 µM | IC50 [6]: 12.2 µM | inhibition [7]: Dde | inhibition [8]: Active | Activity [9]: 27.32% | Activity [10]: 17.63% | Activity [11]: Active | Activity [12]: 66.32% | Activity [13]: 1.29% | Activity [14]: 0% | viability at 0.05 µM [15]: 58.9% | Activity [16]: 7.09% | Activity [17]: 1.9% | Activity [18]: Non-Toxic | Activity [19]: Non-Toxic | Activity [20]: Non-Toxic | Activity [21]: 36.7% | Activity [22]: Non-Toxic
